According to the EternaBench riboswitch data:

System: MS2 coat protein
Experiment: apparent Kd, MS2 coat protein; higher = weaker binding; RNA-MaP array; FMN 200 µM where present
How it was run: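 Two titrations, one without ligand and one with constant ligand, were run with SNAP-549-labelled MS2 coat protein from 0.7 or 1.5 nM, doubling to 3 µM. The targets were designs transcribed by stalled E. coli RNA polymerase on Illumina sequencing-chip clusters, in 100 mM Tris-HCl pH 7.5, 80 mM KCl, 4 mM MgCl2, BSA, DTT, yeast tRNA and Tween-20. The apparent Kd is the median of filtered per-cluster binding-curve fits, with green signal normalised to red-channel RNA signal and control-cluster median Fmax.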

[1] = designed as: OFF switch for flavin mononucleotide, no ligand
[2] = ligand present: flavin mononucleotide, designed as: OFF switch for flavin mononucleotide
[3] = designed as: ON switch for flavin mononucleotide, no ligand
[4] = ligand present: flavin mononucleotide, designed as: ON switch for flavin mononucleotide

“CUGAUGUGAGGAUAUCGGGCUACAGCCCUGCUGCUAGCAAACGAGAAGGCACAUGAGGAUCACCCAUGUGAUAG” was tested. Which “apparent Kd” value [1] did it give?
Its value is 21.6 nM.

And the “apparent Kd” value [2]?
Its value is 24.3 nM.

How did the “apparent Kd” value [3] turn out when “AUUUUAUAAUAGAAGGAAGACUUCAUGAGGAUCACCCAUGUGUUGGUACUUAGGAUAUGUAAUAACAUGAGGAUCACCCAUGUC” was run?
Its value is 25.6 nM.

What about the “apparent Kd” value [4] of the same sequence?
The value was 26.1 nM.

For “GGUGCACGCACAGGAUAUCCGGCGGAGCUCGUCGGAGAAGGGUGACAUGAGGAUCACCCAUGUACGUGCAACCCAGUUUGAGAG”, which “apparent Kd” value [3] is on record?
Its value is 45.2 nM.

What about the “apparent Kd” value [4] of the same sequence?
Its value is 30.7 nM.

Which results are given for “GCGUGGAAUACAGGAUAUGUUGUACAAUAAUCUUUGAGGCAUUGAGAUAAAACAGAAGGGUAAACAUGAGGAUCACCCAUGUAA”?
apparent Kd [1]: 24.7 nM; apparent Kd [2]: 19.6 nM

How did the “apparent Kd” value [1] turn out when “UCAUAAUAGAUCCUAUUUAUCUACAUGAGGAUCACCCAUGUGCAGGAUAUGCUAUAAUUUAAUAAGCAGAAGGGCAAUUUCAGA” was run?
Its value is 96.8 nM.

And the “apparent Kd” value [2]?
The value was 381 nM.

For “CAGUAAGUAUUGCGAGGGUAGGAGCAGGAUAUCCCAUUGGCCCUCACAUGAGGAUCACCCAUGUGGGAGAAGGGCUAUUACGUC”, which “apparent Kd” value [1] is on record?
The value was 9.11 nM.

And the “apparent Kd” value [2]?
Its value is 22.5 nM.

With “CUAUAUAUAUGAGGAUAUGUAUAUCCAACAUGAGGAUCACCCAUGUUGAGGAUCACCCAUGUAAAGCAGAAGGCAUAUAUAUAG” as the sequence, how does the “apparent Kd” value [3] read?
The value was 22.7 nM.

What about the “apparent Kd” value [4] of the same sequence?
The value was 13.4 nM.

Which “apparent Kd” value [1] does the source give for “AGGAGGUCAGGAUAUGCAUGGCGGGACUUGCGUCGUGGCGUGCAGAAGGGACAUGAGGAUCACCCAUGUGGAGA” here?
The value was 86.1 nM.

What about the “apparent Kd” value [2] of the same sequence?
The value was 220 nM.

“CGAAGGGAGUCAGGAUAUGUUCCUUUCAUACGGACAGAAGGGACUCCUUACAUGAGGAUCACCCAUGUAAGGGUAGUCUUCAGG” was tested. Which “apparent Kd” value [1] did it give?
The value was 60.7 nM.

And the “apparent Kd” value [2]?
Its value is 90.6 nM.

Which results are given for “CACUUCCCGUCAGGAUAUCGCCGUAGGUCCUCGGGUCUCGCCGUCAUACAUGAGGAUCACCCAUGUGAGAAGGGACGGGUUUCA”?
apparent Kd [1]: 16.4 nM; apparent Kd [2]: 107 nM

With “AGCGCGGUCCACUUGGACGCCUACGAGGAUAUCCCGUCACAUGAGGAUCACCCAUGUAGGCGCAUGGAGAAGGCGUAGAAAUCA” as the sequence, how does the “apparent Kd” value [3] read?
Its value is 152 nM.

And the “apparent Kd” value [4]?
The value was 13.7 nM.

What does the source list for “GUCUCGUCAGGAUAUGACGCUACAUUUUGUUUUUAGAAGAGUCAGAAGGGACAUGAGGAUCACCCAUGUGAUUC”?
apparent Kd [1]: 329 nM; apparent Kd [2]: 402 nM

What does the source list for “CUUUUGUGAGGAUAUCAGUAGUAAAAAAAUAAAAUUACUUCUGAGAAGGCACAUGAGGAUCACCCAUGUUCCUC”?
apparent Kd [1]: 39.5 nM; apparent Kd [2]: 333 nM

For “AUCAGCUCGUCAGGAUAUACGUCAAUGCGUCAGCAGUGUGGUAAGAUCACAUGAGGAUCACCCAUGUAGAAGGGACGAGCUGAU”, which “apparent Kd” value [1] is on record?
The value was 125 nM.

What about the “apparent Kd” value [2] of the same sequence?
The value was 572 nM.

With “UUGGACGUCGUAGGAUAUGUAGGAUAUUCCUACAUGAGGAUCACCCAUGUUGACAUGGAACAAGGACAGAAGGACGAUGUCCAU” as the sequence, how does the “apparent Kd” value [3] read?
Its value is 493 nM.

And the “apparent Kd” value [4]?
Its value is 17.4 nM.

For “AUCGGCUGGCAGAAGGGCUAUGUGAUCCGGUUUUACAUGAGGAUCACCCAUGUAGCCUCGCGCUAGCAGGAUAUGCAACGGCUG”, which “apparent Kd” value [3] is on record?
The value was 175 nM.

And the “apparent Kd” value [4]?
The value was 40.4 nM.

How did the “apparent Kd” value [1] turn out when “GGGCUGUCAGGAUAUCGCGCGCGCGCGGAAAUGUGUGUGUGUGAGAAGGGACAUGAGGAUCACCCAUGUGGCCC” was run?
The value was 35.6 nM.

And the “apparent Kd” value [2]?
Its value is 36.8 nM.

How did the “apparent Kd” value [3] turn out when “AAAAGACAUGAGGAUCACCCAUGUGAAAACGUAGGAGGAUAUGUCUGGAAAACAUGCUGGACAGAAGGCCUGUGUC” was run?
Its value is 40.1 nM.

And the “apparent Kd” value [4]?
The value was 22.1 nM.

“UAGCUUGACGCAGGAUAUCCAGGGCUGAGAUGAGGAGAAGGGCGCCAAACAUGAGGAUCACCCAUGUAUUAUGCAGGGUCCUCA” was tested. Which “apparent Kd” value [1] did it give?
The value was 336 nM.

And the “apparent Kd” value [2]?
The value was 315 nM.

For “GUACGUGGACAGAAGGCGACAUGAGGAUCACCCAUGUUGGCUCGCGUAUGAGCAAUCCGCAUGAUUGAGGAUAUGUCUGCGGGC”, which “apparent Kd” value [1] is on record?
The value was 9.05 nM.

And the “apparent Kd” value [2]?
The value was 49.7 nM.

Which “apparent Kd” value [1] does the source give for “UUCCUCUUAACAUGAGGAUCACCCAUGUAUUAUUUGGUAAUUGAGGAUAUAUUUUUAAUGUUUAUAUAGAAGGCAAAUACAGUU” here?
The value was 45.7 nM.

What about the “apparent Kd” value [2] of the same sequence?
Its value is 49.3 nM.

What does the source list for “UGGUGGUAGCAGGAUAUGCUUGUUGUGUAGUUUGCAGAAGGGCUAACAUGAGGAUCACCCAUGUAAGAGGUGUU”?
apparent Kd [1]: 331 nM; apparent Kd [2]: 162 nM

How did the “apparent Kd” value [3] turn out when “GCUAGAAGCGUGAAAUAUCACAUGAGGAUCACCCAUGUGACACAGGAUAUAACAAUAUCAGAAGGUUAGAAGGGUGAACACGCC” was run?
The value was 119 nM.

What about the “apparent Kd” value [4] of the same sequence?
The value was 32.9 nM.

Which results are given for “UAUGUUAGCACAGGAUAUUGUUAUUAUUUAAUUCAAGAAGGGUGUACAUGAGGAUCACCCAUGUUAUGGUUUUAUCUUUUACAA”?
apparent Kd [1]: 1280 nM; apparent Kd [2]: 457 nM

Which “apparent Kd” value [3] does the source give for “GCUCUAUGCGAGAAGGCGUGCAACAUGAGGAUCACCCAUGUCAGAGAUAUGAGGAUAUUGCAUAGAGCAAAAGACGGAAACGUC” here?
Its value is 6.68 nM.

And the “apparent Kd” value [4]?
The value was 4.48 nM.

Which results are given for “GUCGUUGUCUGGUCGAGGAUAGGGCAGGAUAUACAUGAGGAUCACCCAUGUGAAGCGCGAAGGAGGUAGAAGGGCCCACGUCAU”?
apparent Kd [1]: 14.7 nM; apparent Kd [2]: 14.8 nM

For “UUAUUUUGUCAAGGAUAUGUAAUAUAGAUUAGAAAACAUGAGGAUCACCCAUGUAUAUGGUGGGAACAGAAGGUGAAUGGUUUA”, which “apparent Kd” value [1] is on record?
The value was 196 nM.

And the “apparent Kd” value [2]?
The value was 161 nM.
